Source: article PMC9924099 (Journal of medicinal chemistry, 2021)
Like-named read-outs stand apart in the source and are kept apart here.

What was measured:
[1] = test system: p53^R280K MDA-MB-231 cells; assay: WST-1 cell proliferation assay; format: cell-based, human; conditions: for IC50: Homo sapiens, read-out: IC50, inhibition of cell proliferation; for inhibition of cell proliferation (in words): MDA-MB-231, 24 h or 72 h
[2] = test system: p53^R273H MDA-MB-468 cells; assay: WST-1 cell proliferation assay; format: cell-based, human; conditions: Homo sapiens, read-out: IC50, inhibition of cell proliferation
[3] = test system: mammary epithelial cells (MCF10A); assay: Proliferation of normal cells; format: cell-based, human
[4] = test system: colon cells (CCD841); assay: Proliferation of normal cells; format: cell-based, human
[5] = test system: p53^R280K MDA-MB-231 cells; assay: Annexin V staining; format: cell-based, human; conditions: MDA-MB-231, 6 μM or 12 μM, 24 h
[6] = test system: p53^R273H MDA-MB-468 cells; assay: Annexin V staining; format: cell-based, human; conditions: MDA-MB-468, 6 μM or 12 μM; for increase in Annexin V stained cells compared to DMSO: 24 h
[7] = test system: WT p53 MCF-7 cells; assay: Annexin V staining; format: cell-based, human; conditions: MCF-7, 24 h
How it was run: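 After 24 h exposure to test compound or DMSO, MCF-7 cells (RPMI 1640, 10% FBS, 1% penicillin/streptomycin, 1% L-glutamine) were scraped, PBS-washed and taken up in Annexin V binding buffer. They were stained with fluorochrome-conjugated Annexin V for 15 min at RT in the dark, then PI staining solution was added. Flow cytometry read-out; % Annexin V-positive cells expressed relative to DMSO.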

[8] = target: p53^R280K in MDA-MB-231 cells (Homo sapiens, UniProt P04637, R280K); assay: Western blot of p53 expression; format: cell-based; conditions: MDA-MB-231, 6 μM or 12 μM, 24 h
How it was run: (§1)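 Cells were treated 24 h with 6 μM or 12 μM test compound or DMSO and lysed in NP-40/Tris-Cl pH 8.0 buffer with protease inhibitors. Load on 4–12% SDS-PAGE was 20 μg for MDA-MB-231 and MDA-MB-468 or 50 μg for MCF-7. After PVDF transfer, blots were probed with p53 DO-1 antibody, reprobed for GAPDH as loading control and developed by ECL.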

[9] = target: p53^R273H in MDA-MB-468 cells (Homo sapiens, UniProt P04637, R273H); assay: Western blot of p53 expression; format: cell-based; conditions: MDA-MB-468, 6 μM or 12 μM, 24 h
How it was run: as §1

[10] = target: WT p53 in MCF-7 cells (Homo sapiens, UniProt P04637); assay: Western blot of p53 expression; format: cell-based; conditions: MCF-7, 6 μM or 12 μM, 24 h
How it was run: as §1

[11] = test system: p53^R280K MDA-MB-231 cells; assay: qRT-PCR gene expression; format: cell-based, human; conditions: for expression of canonical p53 targets p21 and NOXA: MDA-MB-231, 6 μM, 4 h; for p53 mRNA levels: MDA-MB-231, 4 h
How it was run: (§2)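 Cells were exposed to 6 μM test compound or DMSO for 4 h. RNA was extracted and reverse-transcribed, and transcripts were quantified by TaqMan qRT-PCR normalised to GAPDH. Values are means with SD from triplicates of repeated experiments.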

[12] = test system: p53^R273H MDA-MB-468 cells; assay: qRT-PCR gene expression; format: cell-based, human; conditions: for expression of MDM2 / expression of canonical p53 targets p21 and NOXA: MDA-MB-468, 6 μM; for expression of canonical p53 targets p21 and NOXA: 4 h; for p53 mRNA levels: MDA-MB-468, 4 h
How it was run: as §2

[13] = test system: WT p53 MCF-7 cells; assay: qRT-PCR gene expression; format: cell-based, human; conditions: for expression of MDM2 / expression of canonical p53 targets p21 and NOXA: MCF-7, 6 μM; for expression of canonical p53 targets p21 and NOXA: 4 h; for p53 mRNA level: MCF-7, 4 h
How it was run: as §2

[14] = test system: caspase 3 and PARP1 in p53^R280K MDA-MB-231 cells; assay: Western blot of caspase 3 and PARP1; format: cell-based, human; conditions: MDA-MB-231, 24 h
How it was run: (§3)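 Cells grown in RPMI 1640 with 10% FBS, 1% penicillin/streptomycin and 1% L-glutamine, then given test compound or DMSO control for 24 h. Lysed 30 min on ice in Tris-Cl pH 8.0/NaCl/glycerol/NP-40/EDTA buffer with protease inhibitors, then cleared. 100 μg lysate run on 4-12% SDS-PAGE, transferred to PVDF, probed with anti-PARP and anti-caspase 3 (1:1000 each). ECL detection.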

[15] = test system: caspase 3 and PARP1 in p53^R273H MDA-MB-468 cells; assay: Western blot of caspase 3 and PARP1; format: cell-based, human; conditions: MDA-MB-468, 24 h
How it was run: as §3

[16] = test system: caspase 3 and PARP1 in WT p53 MCF-7 cells; assay: Western blot of caspase 3 and PARP1; format: cell-based, human; conditions: MCF-7 (caspase 3-deficient), 24 h
How it was run: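 MCF-7 cells were treated with test compound or DMSO for 24 h and lysed on ice for 30 min (20 mM Tris-Cl pH 8.0, 137 mM NaCl, 10% glycerol, 1% NP-40, 2 mM EDTA, protease inhibitors). Lysates were cleared at 18,500 × g. 100 μg lysate was run on 4–12% SDS-PAGE, transferred to PVDF and probed with anti-PARP and anti-caspase 3 (1:1000), HRP secondary and ECL. GAPDH served as loading control.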

[17] = test system: WT p53 MCF-7 cells; assay: WST-1 cell proliferation assay; format: cell-based, human; conditions: MCF-7, 24 h or 72 h; compared to mutant p53 cells
How it was run: (§4)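 WST-1 assay. Test compound in DMSO was added to cells at 40,000 cells/ml, giving 1% DMSO final, and plated at 4,000 cells/well in duplicate; medium-only wells served as background. Incubation was 24 h or 72 h at 37 °C, then WST-1 for 2 h and OD450 read. Proliferation is expressed as % of DMSO control; triplicate experiments. MCF-7 grown in RPMI 1640, MDA-MB-436 in DMEM.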

[18] = Log P determination; format: physicochemical; conditions: octanol/sodium phosphate buffer (pH 7.4)
[19] = test system: p53 null MDA-MB-436 cells; assay: WST-1 cell proliferation assay; format: cell-based, human; conditions: MDA-MB-436, 24 h and 72 h; compared to MDA-MB-231 or MDA-MB-468
How it was run: as §4

[20] = test system: p53 knockdown MDA-MB-468 cells; assay: WST-1 proliferation after p53 siRNA knockdown; format: cell-based, human; conditions: p53 siRNA MDA-MB-468 vs NS siRNA cells
How it was run: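 MDA-MB-468 cells at 50–60% confluence received p53 SMARTpool siRNA or non-specific siRNA (0.430 nmol with Lipofectamine 2000 in Opti-MEM, 5 h), with a second transfection 24 h later. At 72 h after the first transfection, cells were treated with test compound or DMSO. Proliferation was then measured by WST-1 as % of DMSO.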

[21] = test system: p53^R280K MDA-MB-231 cells; assay: Flow-cytometric cell cycle analysis; format: cell-based, human; conditions: MDA-MB-231, 6 μM, 24 h; DMSO 42.9%
[22] = test system: ATM in MDA-MB-231 cells; assay: Western blot of pATM S1981; format: cell-based, human; conditions: MDA-MB-231, 6 μM, 24 h
How it was run: (§5)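 Cells were treated 24 h with 6 μM test compound or DMSO and lysed in NP-40 buffer; 250 μg lysate was run on 4–12% SDS-PAGE and transferred to PVDF. Probing used anti-pATM Ser1981 (1:500) with HRP anti-mouse IgG (1:1000) and ECL detection, then reprobing with anti-GAPDH (1:5000). Experiments were done in triplicate.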

[23] = test system: ATM in MDA-MB-468 cells; assay: Western blot of pATM S1981; format: cell-based, human; conditions: MDA-MB-468, 6 μM, 24 h
How it was run: as §5

[24] = test system: ATM in WT p53 MCF-7 cells; assay: Western blot of pATM S1981; format: cell-based, human; conditions: MCF-7, 6 μM, 24 h
How it was run: as §5

| Structure (SMILES) | IC50 ([1]; MDA-MB-231, 24 h) [µM] | IC50 ([1]; MDA-MB-231, 72 h) [µM] | IC50 ([2]; MDA-MB-468, 24 h) [µM] | IC50 ([2]; MDA-MB-468, 72 h) [µM] | increase in Annexin V stained cells compared to DMSO [5] | increase in Annexin V stained cells compared to DMSO [6] | increase in Annexin V stained cells compared to DMSO [7] | mutant p53 expression (western blot) [8] | mutant p53 expression (western blot) [9] | WT p53 expression (western blot) [10] | expression of canonical p53 targets p21 and NOXA [11] | p53 mRNA levels [11] | expression of MDM2 [12] | expression of canonical p53 targets p21 and NOXA [12] | p53 mRNA levels [12] | expression of MDM2 [13] | expression of canonical p53 targets p21 and NOXA [13] | p53 mRNA level [13] | levels of uncleaved caspase 3, uncleaved PARP1 and cleaved-PARP1 [14] | logP at 18 h [18] | also measured |
| --- | --- | --- | --- | --- | --- | --- | --- | --- | --- | --- | --- | --- | --- | --- | --- | --- | --- | --- | --- | --- | --- |
| [Se]=C=NCCC12CC3CC(CC(C3)C1)C2 [Ad-ISeC 14, 1-Isoselenocyanato-2-(adamantan-1-yl)ethane] | 6 to 12 | 6 to 12 | 6 to 12 | 6 to 12 | enhanced the apoptotic potential | enhanced the apoptotic potential | not in MCF-7 cells | significant reduction in mutant p53 expression | significant reduction in mutant p53 expression | marginally elevated | significantly enhanced the levels of p21 and NOXA | remained unchanged | statistically significant elevation of MDM2 | significantly enhanced the levels of p21 and NOXA | remained unchanged | statistically significant elevation of MDM2 | significant increase in the expression levels | increase in the p53 mRNA level | decrease in the levels of uncleaved caspase 3 and PARP-1 and an increase in the levels of cleaved-PARP1 fragment | – | IC50 compared with mutant p53 tumor cells (in words) ([3]; MCF10A normal cells vs MDA-MB-231 and MDA-MB-468): significantly higher; IC50 compared with mutant p53 tumor cells (in words) ([4]; CCD841 normal cells vs MDA-MB-231 and MDA-MB-468): significantly higher; level of apoptosis compared to Ad-ITC 5 [6]: > 2 fold; levels of uncleaved caspase 3, uncleaved PARP1 and cleaved-PARP1 [15]: decrease in the levels of uncleaved caspase 3 and PARP-1 and an increase in the levels of cleaved-PARP1 fragment; levels of uncleaved PARP1 and cleaved-PARP1 [16]: did not detect any significant change |
| S=C=NCCC12CC3CC(CC(C3)C1)C2 [Ad-ITC 5, 1-Isothiocyanato-2-(adamantan-1-yl)ethane] | 24 to 48 | 12 to 24 | – | – | – | – | did not display any significant increase | differential decrease in the expression of mutant p53 | differential decrease in the expression of mutant p53 | did not decrease WT p53 expression | – | – | – | – | – | – | – | – | – | 4.76 | inhibition of cell proliferation / sensitivity (in words) [17]: did not inhibit MCF-7 cell proliferation |
| S=C=NCCCC12CC3CC(CC(C3)C1)C2 [Ad-ITC 6, 1-Isothiocyanato-3-(adamantan-1-yl)propane] | 12 to 24 | 12 to 24 | 12 to 24 | 12 to 24 | 2.0-5.1 fold | 2.0-5.1 fold | did not display any significant increase | differential decrease in the expression of mutant p53 | differential decrease in the expression of mutant p53 | did not decrease WT p53 expression | enhanced the expression of the canonical p53 targets p21 and NOXA | remained unchanged | enhanced the expression of MDM2 | enhanced the expression of the canonical p53 targets p21 and NOXA | remained unchanged | enhanced the expression of MDM2 | upregulated expression of p21 and NOXA | increase in the p53 mRNA level | significant decrease in the levels of uncleaved caspase 3 and PARP1 | 5.17 | inhibition of cell proliferation (in words) [1]: dose-dependent activity; inhibition of cell proliferation / sensitivity (in words) [17]: remarkably less sensitive; sensitivity of cell proliferation (in words) [19]: significantly reduced sensitivity; IC50 compared with mutant p53 tumor cells (in words) [3]: significantly higher; IC50 compared with mutant p53 tumor cells (in words) [4]: significantly higher; sensitivity of cell proliferation (in words) [20]: markedly reduced sensitivity; cells in G1 phase [21]: 48.2%; phosphorylation of ATM at S1981 [22]: phosphorylation of ATM at S1981; phosphorylation of ATM at S1981 [23]: phosphorylation of ATM at S1981; pATM-S1981 [24]: absent; levels of uncleaved caspase 3, uncleaved PARP1 and cleaved-PARP1 [15]: significant decrease in the levels of uncleaved caspase 3 and PARP1; levels of uncleaved PARP1 and cleaved-PARP1 [16]: did not detect any significant decrease in the levels of uncleaved PARP1 or accumulation of cleaved-PARP1 fragments |
| S=C=NCCOC12CC3CC(CC(C3)C1)C2 [Ad-ITC 8, 1-(2-Isothiocyanatoethoxy)adamantane] | – | – | – | – | – | – | – | – | – | – | – | – | – | – | – | – | – | – | – | 4.42 | inhibition of cell proliferation (in words) [1]: not active in vitro |
